Sampled rows, rich in hits. Any-hit rate of the full collection: about 2.3%.
ADAM10 inh: inhibitors of human ADAM10 | O14672 | recombinant ADAM10, EDANS/DABCYL FRET peptide cleavage, 3 h | inhibition, % at 7 µM | 370,000 compounds, 0.62% hits;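 active means inhibition above a per-campaign cutoff equal to the mean of compounds falling between control-based bounds plus 3 SD, cut at about 20% in these data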;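 further: 0% = DMSO wells while the 100% control is not disclosed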
PLC-gamma1 inh: PLC-gamma1 (human) inhibition, primary screen. inhibition, % at 12.2 µM. AID 720700. 370,000 compounds, 0.84% hits. P19174. purified PLC-gamma1, fluorogenic substrate, fluorescence
Target sequence (P19174 whole entry, looked up): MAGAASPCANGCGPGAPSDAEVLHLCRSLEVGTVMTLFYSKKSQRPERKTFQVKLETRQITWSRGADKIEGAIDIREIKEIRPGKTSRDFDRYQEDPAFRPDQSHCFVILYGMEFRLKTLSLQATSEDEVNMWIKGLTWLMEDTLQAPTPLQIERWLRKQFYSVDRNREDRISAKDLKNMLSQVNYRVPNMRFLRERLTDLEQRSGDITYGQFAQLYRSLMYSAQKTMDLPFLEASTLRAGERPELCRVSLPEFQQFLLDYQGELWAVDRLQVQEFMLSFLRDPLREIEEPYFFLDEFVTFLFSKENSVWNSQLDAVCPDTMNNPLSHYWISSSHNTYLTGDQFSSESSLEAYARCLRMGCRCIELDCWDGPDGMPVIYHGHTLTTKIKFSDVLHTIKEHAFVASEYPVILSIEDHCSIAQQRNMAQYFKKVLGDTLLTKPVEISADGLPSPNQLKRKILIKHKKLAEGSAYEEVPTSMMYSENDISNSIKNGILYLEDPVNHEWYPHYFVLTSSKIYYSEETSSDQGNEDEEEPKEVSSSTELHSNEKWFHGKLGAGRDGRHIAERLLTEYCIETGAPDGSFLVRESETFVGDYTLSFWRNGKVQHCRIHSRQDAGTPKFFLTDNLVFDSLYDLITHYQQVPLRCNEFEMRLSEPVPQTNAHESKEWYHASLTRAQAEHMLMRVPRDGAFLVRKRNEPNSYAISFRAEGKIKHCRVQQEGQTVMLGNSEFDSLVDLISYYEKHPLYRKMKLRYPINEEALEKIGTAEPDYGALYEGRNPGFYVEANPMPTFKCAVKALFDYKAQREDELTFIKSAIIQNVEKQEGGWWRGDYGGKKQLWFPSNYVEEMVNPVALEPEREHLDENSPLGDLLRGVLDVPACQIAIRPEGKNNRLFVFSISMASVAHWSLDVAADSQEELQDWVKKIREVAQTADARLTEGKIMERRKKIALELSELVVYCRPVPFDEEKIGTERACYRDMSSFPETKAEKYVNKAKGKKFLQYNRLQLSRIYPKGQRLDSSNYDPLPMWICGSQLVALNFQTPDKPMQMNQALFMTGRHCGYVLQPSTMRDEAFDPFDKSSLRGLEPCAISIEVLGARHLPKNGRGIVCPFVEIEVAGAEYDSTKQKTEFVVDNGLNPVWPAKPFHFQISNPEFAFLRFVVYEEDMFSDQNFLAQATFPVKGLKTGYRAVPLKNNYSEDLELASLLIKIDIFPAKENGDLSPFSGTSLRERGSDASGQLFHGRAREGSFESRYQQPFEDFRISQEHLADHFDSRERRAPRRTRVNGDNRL
PLC-beta3 inh: inhibitors of human phospholipase C beta3; Q01970; Purified PLC-beta3, fluorogenic substrate, fluorescence; inhibition, % at 12.2 µM; 370,000 compounds, 0.18% hits; AID 720704; in the data active means inhibition above about 11%;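 further: 0% = median of compound wells on plate and 100% = full blocker control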
ADAM17 inh: inhibitors of human ADAM17 | inhibition, % at 6.95 µM | recombinant ADAM17, EDANS/DABCYL FRET peptide cleavage | 370,000 compounds, 0.83% hits | P78536;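 active means inhibition above the mean of compounds lying between control limits plus 3 SD, set per campaign, cut at about 8.5% in these data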;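 further: 0% = DMSO-only wells as the low control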
TbMetRS inhib: blocks T. brucei methionyl-tRNA synthetase activity. inhibition, % at 11.9 µM. purified T. brucei MetRS, ATP depletion, Kinase-Glo luminescence. 360,000 compounds, 0.4% hits. AID 624268;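 active means inhibition above a per-plate cutoff of the control wells' mean inhibition plus 3 SD, cut at about 5.5% in these data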;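 further: 0% = DMSO wells median and 100% = median of wells with control inhibitor compound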
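assay system = parasite MetRS enzyme | timing = 15 min preincubation, 2 h reaction, all 25 °C | evaluation = percent inhibition relative to median high and low control wells | medium = HEPES buffer containing pyrophosphatase, BSA, spermine, DTT | compound = single dose, 11.9 µM final nominal, 0.9% final DMSO | detection = Kinase-Glo luminescence, ATP depletion format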
PLCgamma1 ctr: inhibits human PLC-gamma1 in PLC-beta3 counter-screen; 3,300 compounds, 3.1% hits; inhibition, % at 12.3 µM; purified PLC-gamma1, fluorogenic substrate, fluorescence; shares compounds with PLC-gamma1 inh
PLCb3 confirm: human PLC-beta3 inhibition, confirmation; shares compounds with PLC-gamma1 inh; purified PLC-beta3, fluorogenic substrate fluorescence; inhibition, % at 12.3 µM; 3,300 compounds, 1% hits; in the data active means inhibition above about 11%
Starred values were filed as active, the others as inactive; x = no result given. Unless noted, no stated cut-off is given here; in the data, active means inhibition above about 9.5%; inactive means the rest.

SMILES	ADAM10 inh	PLC-gamma1 inh	PLC-beta3 inh	ADAM17 inh	TbMetRS inhib	PLCgamma1 ctr	PLCb3 confirm
CC1Cc2nc(SCC(=O)Nc3ccc(F)cc3F)n(C)c(=O)c2S1 (stereo unspecified)	3.5	13.3*	6.8	3.9	0.0	-7.0	-3.7
COC(=O)C1=C(C)NC(=O)NC1c1ccccc1Cl (stereo unspecified)	11.9	11.3*	6.2	-1.0	-1.1	-6.5	-0.7
CCOc1ccc(-c2n[nH]c(C)c2Oc2ccccc2OC)c(O)c1	19.6	9.6*	2.6	8.3	0.2	-3.8	-2.0
O=C(Nc1ccccc1N1CCCCC1)c1ccc(-c2cccc(Cl)c2)o1	0.4	12.5*	2.0	-1.6	0.0	-117.2	-113.9
CCCCN(C(=O)c1ccc(OC)c([N+](=O)[O-])c1)c1c(N)n(CCC)c(=O)[nH]c1=O	0.7	-1.4	-5.5	-4.5	-0.4	x	x
CCOC(=O)c1c(NC(=O)C2CCCN(S(=O)(=O)c3ccc(C)cc3)C2)sc2c1CCCC2 (stereo unspecified)	3.8	14.8*	1.2	1.5	0.1	-6.2	-1.8
CC1CCc2nc(NC(=O)Cc3cccs3)sc2C1 (stereo unspecified)	8.9	0.7	-1.7	-3.6	-0.8	x	x
COC(=O)C(=N/Nc1ccccc1C(=O)OC)/C(C)=N/O	-0.1	-1.0	-4.0	-4.3	0.0	x	x
O=S(=O)(C/C(=C/CO)S(=O)(=O)c1ccccc1)c1ccccc1	1.1	9.7*	4.2	-0.5	-0.5	-3.5	0.6
COc1ccc(Cl)cc1C(=O)NCc1ccco1	4.6	12.7*	-5.3	5.2	-0.3	-5.3	-0.5
NC(Cc1ccc(C(F)(F)F)cc1)c1csc(Nc2cc(Oc3ccccc3)ncn2)n1 (stereo unspecified)	-6.9	9.7*	-12.4	-0.8	-0.3	-4.4	-1.6
O=C(N/N=C/c1ccc(Cl)cc1)c1cc(-c2cccnc2)nc2ccccc12	-0.7	-2.2	-11.9	-4.0	0.2	x	x
O=C1NC(=O)/C(=C\c2ccc(Br)o2)S1	-13.3	15.1*	-25.1	0.7	-0.5	-12.9	-15.8
N#CC1(NC(=O)CSc2nnc(-c3ccccc3F)o2)CCCCC1	-4.2	0.3	-2.7	-2.6	-0.7	x	x
Cc1c(Cc2ccccc2)c(=O)oc2c(C)c(OCC(=O)N[C@@H](Cc3ccccc3)C(=O)O)ccc12	-353.5	-11.7	-17.3	-68.0	0.2	x	x
O=C(NCc1ccncc1)C1CCCN(S(=O)(=O)c2cc(Cl)ccc2Cl)C1 (stereo unspecified)	4.1	-0.2	2.0	-0.5	-0.1	x	x
CCOc1cc(/C=N\NC(=O)Cn2nnc3ccccc32)ccc1O	-10.3	10.2*	3.7	-0.1	-0.4	4.5	4.6
O=C1C=C(c2ccc(OC(F)(F)F)cc2)C[C@@H](c2ccc(Cl)cc2)C1	10.6	0.7	0.3	-2.7	0.9	x	x
C[C@@H](NC(=O)C[C@H]1CC[C@H]2[C@@H](COc3ccc(NC(=O)Nc4ccccc4)cc3C(=O)N2C)O1)c1ccccc1	1.0	11.6*	3.0	-9.3	x	3.9	7.5
COc1ccc(OC)c(CN2C(=O)c3ccccc3C2c2nnnn2C(C)C)c1 (stereo unspecified)	3.6	2.7	3.2	-1.2	-1.1	x	x
COc1ccc(F)cc1Cn1nc(C(=O)O)c2ccccc2c1=O	6.0	12.1*	0.8	3.0	-0.4	4.9	1.6
Cc1ccccc1NC(=O)Cc1nc(COC(=O)c2cc([N+](=O)[O-])ccc2NCCO)cs1	12.1	10.1*	6.3	5.3	0.0	-4.8	-4.6
O=S(=O)(NCc1ccccc1)c1ccc(Cl)cc1	-0.3	0.9	0.3	-3.7	-0.4	x	x
CCN(CC)C(=O)C1=C(C)N(CCCN2CCCC2=O)C(=O)C(CC(=O)NCCCCc2ccccc2)C1 (stereo unspecified)	2.3	9.8*	9.0	5.8	-1.1	-9.4	-3.6
COc1ccc(NC(=O)c2cc(-c3ccc(F)cc3OC)n[nH]2)c(C)c1	-3.4	0.6	-0.6	-3.4	0.2	x	x
SMILES	ADAM10 inh	PLC-gamma1 inh	PLC-beta3 inh	ADAM17 inh	TbMetRS inhib	PLCgamma1 ctr	PLCb3 confirm
COc1ccc(C(O)c2nc(-c3cccc(O)c3)cs2)cc1 (stereo unspecified)	-9.3	0.9	0.7	-0.1	-0.3	x	x
Nc1ccc(C(CC(=O)O)n2cccc2)cc1 (stereo unspecified)	-1.6	26.2*	14.3*	4.2	0.2	-4.1	-2.6
O=C(N/N=C/c1ccc(F)cc1)c1ccccc1	1.8	-0.7	2.1	1.1	-0.8	x	x
CC(C)(C)C(=O)OCc1cn(-c2ccccc2)nn1	-5.5	11.3*	5.7	-2.4	-0.1	-4.8	-3.2
O=C(NCc1cccs1)NC1CCCCC1	9.1	9.8*	8.4	5.5	-1.8	-2.6	2.2
CCOC(=O)c1cnn(-c2nc(-c3ccccc3F)cs2)c1C(F)(F)F	7.5	9.8*	8.5	5.4	0.4	-101.7	-96.1
CCOc1c(Cl)cc(CNCC(O)c2ccccc2)cc1OC (stereo unspecified)	3.1	10.6*	2.1	2.3	-0.5	2.4	5.3
COc1ccccc1NC(=O)CN1CCN(C(=O)C2CCCO2)CC1 (stereo unspecified)	4.3	0.3	1.6	1.1	-0.2	x	x
O=C(NCCC1=CCCCC1)C(=O)NCC(c1ccco1)N1CCN(c2ccccc2)CC1 (stereo unspecified)	5.1	12.8*	3.9	1.9	-0.3	-1.4	0.6
COc1ccc(/C=N/NC(=O)c2ccc(NC(=O)c3cccc([N+](=O)[O-])c3)cc2)c(OC)c1	2.6	0.8	-1.7	-1.2	0.4	x	x
Cc1ccc(NC(=O)CSc2nnc(-c3cnccn3)n2C)cc1C	-9.3	9.7*	-8.2	1.0	-0.1	-4.4	-0.4
CNc1nc(C)nc(N/N=C/c2ccccc2)n1	0.1	11.3*	7.0	2.5	0.1	-1.6	-2.6
CCCCCc1cc(=O)oc2c(C(CCN(CC)CC)c3ccc(N(C)C)cc3)c(OC)cc(OC)c12 (stereo unspecified)	-27.7	-12.0	-18.2	-8.9	0.3	x	x
COC(=O)c1cc(-c2cccc3c2sc2ccccc23)c(=O)n2c1CCC2	-20.2	41.3*	-5.2	-9.3	x	-34.9	-28.5
CCn1c(COc2ccc(C)cc2)nnc1SCc1cccc(C(F)(F)F)c1	8.8	-2.1	-11.3	6.7	x	x	x
Cc1ccccc1CN1CCN(c2ccc(S(=O)(=O)N3CCCC3)cn2)CC1	-5.0	-3.2	-5.4	-3.0	0.3	x	x
Cc1cc(NC(=O)C2CC(c3ccc(Cl)cc3)=NO2)no1 (stereo unspecified)	4.8	9.1	12.0*	1.1	0.1	-2.2	-0.5
O=[N+]([O-])c1ccc2[nH]cc(S(=O)(=O)N3CCN(c4cccc(Cl)c4)CC3)c2c1	9.6	10.2*	1.4	-0.3	0.4	14.1*	10.4
